Measurements: ChEMBL document CHEMBL4402564, “Synthetic Lethality in Pancreatic Cancer: Discovery of a New RAD51-BRCA2 Small Molecule Disruptor That Inhibits Homologous Recombination and Synergizes with Olaparib” (J Med Chem, 2020)
Activity calls are given as the source filed them. The calls are words filed in the database; no cut-off is given here.

Legend:
BXPC-3 [1] = assay: Antiproliferative activity against human BxPC3 cells assessed as increase in cell death at 20 uM after 72 hrs in presence of olaparib by CellTox Green assay; type: functional, cell-based
Procedure, shortened: (§1)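 BxPC-3 cells in RPMI 1640 with 10% FBS and 2 mM glutamine. Exposed 72 h to disruptor alone or with 10 μM olaparib, in medium containing 0.6% DMSO. Cell death measured in parallel with viability. Disruptor-only and combination cultures compared statistically.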

BXPC-3 [2] = assay: Antiproliferative activity against human BxPC3 cells assessed as increase in cell death at 10 to 15 uM after 72 hrs in presence of olaparib by CellTox Green assay; type: functional, cell-based; procedure, shortened: as §1
[3] = target: T1, DNA repair protein RAD51 homolog 1 (Homo sapiens) (UniProt Q06609); assay: Inhibition of RAD51 in human BxPC3 cells assessed as increase in gamma-H2AX labelling at 20 uM after 48 hrs in presence of 10 uM olaparib by immunofluorescence microscopic analysis; type: cell-based
T1 sequence (whole entry): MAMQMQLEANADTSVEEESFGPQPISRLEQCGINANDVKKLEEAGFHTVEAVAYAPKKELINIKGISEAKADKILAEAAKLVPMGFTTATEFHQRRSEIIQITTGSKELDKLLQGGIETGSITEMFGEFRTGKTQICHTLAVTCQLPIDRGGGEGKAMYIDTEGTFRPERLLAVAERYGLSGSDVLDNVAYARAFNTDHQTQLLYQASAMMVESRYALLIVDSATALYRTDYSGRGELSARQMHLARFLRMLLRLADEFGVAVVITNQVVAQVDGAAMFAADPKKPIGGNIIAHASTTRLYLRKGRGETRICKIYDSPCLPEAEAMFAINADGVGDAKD
Procedure, shortened: (§2)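 Cells exposed 48 h to 20 μM disruptor alone or with 10 μM olaparib, in medium with 0.6% DMSO. Nuclear γ-H2AX foci visualized by immunofluorescence and percentage of labeled nuclei scored. BxPC-3 (functional BRCA2) and Capan-1 (BRCA2-defective) cultures in RPMI 1640 with 10% FBS.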

HK-2 = assay: Cytotoxicity against human HK2 cells at 20 uM after 72 hrs in presence of 10 uM olaparib by CellTiter-Glo luminescent cell viability assay; type: cell-based; settings: hk-2, 72 h
Procedure, shortened: (§3)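 HK-2 cells are non-neoplastic immortalized human kidney cells grown in DMEM:F12 with 40 ng/mL dexamethasone. Capan-1 cells are BRCA2-defective and grown in RPMI 1640 with 10% FBS and 2 mM glutamine. Both exposed to disruptor with olaparib in 0.6% DMSO medium for an antiproliferative read-out. Drug interaction assessed by two-way ANOVA and combination index (CI <0.8 synergism, 0.8–1.2 additive).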

[4] = target: T1, DNA repair protein RAD51 homolog 1 (Homo sapiens); assay: Inhibition of RAD51 in BRCA2 defective human Capan1 cells assessed as increase in gamma-H2AX labelling at 20 uM after 48 hrs in presence of olaparib by immunofluorescence microscopic analysis; procedure, shortened: as §2
BXPC-3 [5] = assay: Induction of apoptosis in human BxPC3 cells assessed as increase in fluorescence at 20 uM after 72 hrs by DAPI/PI staining based fluorescence microscopic analysis; type: functional, cell-based
Procedure, shortened: (§4)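 BxPC-3 cells treated 72 h with disruptor alone or with olaparib, then stained with mixed DAPI (cell-permeable, nuclear condensation) and propidium iodide (membrane integrity loss). Nuclear morphology and dye uptake examined by fluorescence microscopy.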

CAPAN-1 = assay: Synergistic antiproliferative activity against BRCA2 defective human Capan1 cells at 20 uM after 72 hrs in presence of 10 uM olaparib by CellTiter-Glo luminescent cell viability assay; type: functional, cell-based; procedure, shortened: as §3
[6] = target: T1, DNA repair protein RAD51 homolog 1 (Homo sapiens); assay: Inhibition of RAD51 in human BxPC3 cells assessed as reduction in homologous recombination incubated for 5 hrs by RT-PCR analysis; type: cell-based
Procedure, shortened: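 Commercial two-plasmid recombination assay in BxPC-3 cells, with compound applied at different doses for 5 h simultaneously with plasmid transfection. Tested up to 40 μM, limited by solubility. Dose giving 50% HR inhibition estimated by polynomial regression.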

BXPC-3 [7] = assay: Induction of apoptosis in human BxPC3 cells assessed as increase in fluorescence at 20 uM after 72 hrs in presence of olaparib by DAPI/PI staining based fluorescence microscopic analysis; type: functional, cell-based; procedure, shortened: as §4
BXPC-3 [8] = assay: Induction of DNA damage in human BxPC3 cells assessed as micronuclei formation at 20 uM after 72 hrs by DAPI-staining based fluorescence microscopic analysis; type: functional, cell-based
Procedure, shortened: (§5)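 BxPC-3 cultures treated 72 h with 20 μM disruptor, alone or with 10 μM olaparib, in 0.6% DMSO medium. Micronuclei outside the main nucleus visualized by DNA staining under the microscope. Percentage of micronucleated cells scored.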

BXPC-3 [9] = assay: Synergistic antiproliferative activity against human BxPC3 cells at 20 uM after 72 hrs in presence of 10 uM olaparib by CellTiter-Glo luminescent cell viability assay; type: functional, cell-based
Procedure, shortened: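 BxPC-3 viability data from 72 h exposure to disruptor with 10 μM olaparib (0.6% DMSO medium) used to compute a combination index. CI <0.8 taken as synergism and 0.8–1.2 as additive. CI at each dose tested for difference from 0.8.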

BXPC-3 [10] = assay: Induction of DNA damage in human BxPC3 cells assessed as micronuclei formation at 20 uM after 72 hrs in presence of olaparib by DAPI-staining based fluorescence microscopic analysis; type: functional, cell-based; procedure, shortened: as §5
[11] = target: T1, DNA repair protein RAD51 homolog 1 (Homo sapiens); assay: Inhibition of RAD51 in human BxPC3 cells assessed as reduction in cisplatin-induced RAD51 foci formation at 20 uM preincubated for 1 hr in presence of cisplatin and followed by compound wash out and further incubated with fresh medium containing compounds for 4 hrs by DAPI-staining based immunofluorescence analysis; type: cell-based
Procedure, shortened: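 DNA damage induced in BxPC-3 by 1 h exposure to 50 μM cisplatin, with or without 20 μM disruptor. RAD51 nuclear foci immunostained and percentage of RAD51-labeled nuclei counted.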

BXPC-3 [12] = assay: Antiproliferative activity against human BxPC3 cells at 15 uM after 72 hrs in presence of olaparib by CellTiter-Glo luminescent cell viability assay; type: functional, cell-based
Procedure, shortened: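 BxPC-3 cells grown in RPMI 1640 with 10% FBS, penicillin/streptomycin and 2 mM glutamine. Disruptor given alone or with 10 μM olaparib in medium containing 0.6% DMSO, with the same DMSO in controls. Viability read at 72 h, measured alongside cell death.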

inhibition [3]: Active
inhibition [4]: inactive
inhibition [6]: Dose-dependent effect
inhibition [11]: Active
SMILES: CCC(=O)N1N=C(c2c(-c3ccccc3)c3cc(Cl)ccc3[nH]c2=O)CC1c1ccc(OC)cc1 (racemic)
Activity (BXPC-3 [1]): Active
Activity (BXPC-3 [2]): inactive
Activity (HK-2): Non-Toxic
Activity (BXPC-3 [5]): Active
Activity (CAPAN-1): Active
Activity (BXPC-3 [7]): Active
Activity (BXPC-3 [8]): Active
Activity (BXPC-3 [9]): Active
Activity (BXPC-3 [10]): Active
Activity (BXPC-3 [12]): Active
